Sampled rows, rich in hits. Any-hit rate of the full collection: about 4%.
TAAR1 ag – human TAAR1 agonism; Q96RJ0; activation, % at 3 µM; CHO RD-HGA16 TAAR1, Fluo-8 calcium fluorescence; vehicle wells 0%, saturating PEA agonist 100%; 360,000 compounds, 0.99% hits;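 active = activation above the mean activation of all test compounds in the run plus 3 SD, cut at about 38% in these data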
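Assay system – CHO-derived RD-HGA16 cells with stable Gα16 and human TAAR1 · Compound dosing – one-point dosing at 3 µM (nominal) · Incubation – 17-24 h seeding, 75 min 37 °C dye, 30 min RT · Measured by – kinetic Fluo-8 calcium fluorescence · Control set – DMSO vehicle as 0%, PEA at EC100 as 100% · Repeats – single well for each compound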
CHO parental Ca – counter-screen: ATP calcium response change in parental CHO cells | parental CHO-K1, ATP-induced calcium, Fluo-8 fluorescence | inhibition, % at 5.6 µM | 330,000 compounds, 0.63% hits | AID 463079;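 active = inhibition above that plate's mean sample inhibition plus 3 SD, cut at about 26% in these data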;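 note: 0% = ATP-challenged DMSO wells and 100% = DMSO wells without ATP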
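Material: Parental CHO cells | Reagent: ATP | Compound dosing: Single nominal dose of 5.6 µM per compound | Detection: Intracellular calcium via Fluo-8 no-wash fluorescent dye | Read-out: % inhibition of ATP-induced calcium mobilization | Benchmarks: Low control ATP plus DMSO, high control DMSO only | Replicates: Singlicate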
OX1R antag-1 – antagonists of human orexin 1 receptor; O43613; CHO/OX1R cells, Fluo-8 calcium fluorescence, orexin A; inhibition, % at 5 µM; 330,000 compounds, 0.43% hits; AID 434989;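 active = inhibition above its plate's threshold, mean inhibition of all tested compounds on the plate plus 3 SD, cut at about 37% in these data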;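 note: 0% = orexin A challenge wells and 100% = SB-334867-A antagonist wells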
Target sequence (O43613 whole entry, looked up): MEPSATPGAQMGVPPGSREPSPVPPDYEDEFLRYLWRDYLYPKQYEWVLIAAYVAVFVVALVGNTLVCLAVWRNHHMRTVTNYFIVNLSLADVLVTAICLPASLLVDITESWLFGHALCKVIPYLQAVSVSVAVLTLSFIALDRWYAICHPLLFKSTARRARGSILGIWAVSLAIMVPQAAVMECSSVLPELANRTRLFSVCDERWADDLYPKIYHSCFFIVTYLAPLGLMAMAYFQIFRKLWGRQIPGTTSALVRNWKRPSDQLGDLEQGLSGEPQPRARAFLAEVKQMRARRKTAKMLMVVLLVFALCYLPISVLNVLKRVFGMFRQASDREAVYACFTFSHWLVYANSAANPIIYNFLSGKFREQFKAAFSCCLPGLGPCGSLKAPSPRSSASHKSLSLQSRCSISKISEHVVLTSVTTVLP
OX1R antag-2 – OX1R (human) antagonism | O43613 | OX1R-expressing cells, FRET antagonist read-out | inhibition, % at 6.6 µM | 330,000 compounds, 1.8% hits; in the data active = inhibition mostly above about 38%, no sharp cut-off; inactive = mostly below about 40%;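 note: 0% = agonist challenge alone and 100% = reference antagonist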
TAAR1 antagonist – human TAAR1 antagonism; CHO RD-HGA16 TAAR1, Fluo-8 calcium fluorescence, antagonist; inhibition, % at 3 µM; 360,000 compounds, 1.5% hits;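 active = inhibition above a per-plate cutoff, the mean inhibition of test compounds on that plate plus 3 SD, cut at about 49% in these data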;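 note: 0% = DMSO plus EC80 beta-PEA response and 100% = DMSO alone without agonist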
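Test system: CHO RD-HGA16 cells bearing hTAAR1 | Reagent: β-PEA, EC80 | Compound dosing: 3 µM, single point | Schedule: Dye loading 75 min at 37 °C, then 30 min room temperature | Signal: Calcium fluorescence with Fluo-8 | Evaluation: Percent inhibition of PEA-evoked calcium signal, max/basal emission ratio | Control set: DMSO-only wells and EC80 β-PEA-stimulated wells | Repeats: Singlicate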
OX1R HTRF conf – OX1R (human) antagonism, HTRF confirmed | shares compounds with OX1R antag-2 | OX1R-expressing cells, HTRF antagonist assay | inhibition, % at 6.6 µM | 1,800 compounds, 49% hits | AID 492964; in the data active = inhibition above about 55%;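 note: CHO cells expressing OX1R stimulated with orexin A at about EC80; 0% = agonist challenge alone and 100% = reference antagonist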
CHO-K1 HTRF – signal in parental CHO-K1 cells, OX1R antagonist counter-screen; shares compounds with OX1R antag-2; HTRF counterscreen; AID 493232; inhibition, % at 6.6 µM; 1,800 compounds, 48% hits; in the data active = inhibition above about 17%;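 note: 0% = agonist challenge with vehicle and 100% = vehicle alone without agonist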
* marks the source's active call; other numbers are inactive results.

`CN(Cc1cccs1)C(=O)C1CC(=O)N(Cc2ccccc2)C1` (stereo not given) gave TAAR1 ag 2, CHO parental Ca -2, OX1R antag-1 -20, OX1R antag-2 14 and TAAR1 antagonist 3.
Screening COc1cc(OC)cc(-c2c(-c3ccsc3)c3cc(Br)ccc3n2C)c1 returned TAAR1 ag 19, CHO parental Ca 2, OX1R antag-1 -3, OX1R antag-2 -4 and TAAR1 antagonist -3.
Screening COc1ccc(NC(=O)CN(C)CC(=O)Nc2cccc(F)c2)cc1S(=O)(=O)N1CCCCC1 returned TAAR1 ag 6 and TAAR1 antagonist 13.
Cc1ccsc1C(=O)OCC(=O)Nc1nnc(-c2ccccc2)o1 was read as TAAR1 ag 0, CHO parental Ca -19, OX1R antag-1 -11, OX1R antag-2 78*, TAAR1 antagonist 0, OX1R HTRF conf 38 and CHO-K1 HTRF -7.
For COc1ccc(S(N)(=O)=O)cc1C(=O)OCC(=O)Nc1sccc1C#N the results were TAAR1 ag 2, CHO parental Ca -5, OX1R antag-1 29, OX1R antag-2 10 and TAAR1 antagonist -11.
`CC1(C)CC(=O)C=C(c2ccc(Oc3ccccc3)cc2)C1=O` gave TAAR1 ag 1 and TAAR1 antagonist 21.
Screening CCOC(=O)c1ccc(Nc2cc(C)nc(-c3ccccc3)n2)cc1 returned TAAR1 ag 0, CHO parental Ca 8, OX1R antag-1 26, OX1R antag-2 83*, TAAR1 antagonist 40, OX1R HTRF conf 29 and CHO-K1 HTRF 15.
Cc1ccc(C)c(C(O)c2ncc(-c3ccccc3)[nH]2)c1 (stereo not given) was read as TAAR1 ag 6 and TAAR1 antagonist -14.
NS(=O)(=O)c1ccc(CCNC(=O)c2cc(-c3ccccc3)nc3ccccc23)cc1 was read as TAAR1 ag 7, CHO parental Ca -7, OX1R antag-1 0, OX1R antag-2 28 and TAAR1 antagonist 45.
Screening O=C(NCCCCC(NC(=O)c1ccc([N+](=O)[O-])cc1)C(=O)O)c1ccc([N+](=O)[O-])cc1 (stereo not given) returned TAAR1 ag 0, CHO parental Ca -12, OX1R antag-1 -12, OX1R antag-2 137*, TAAR1 antagonist 9, OX1R HTRF conf 37 and CHO-K1 HTRF 58*.
Screening COc1ccc(S(=O)(=O)Nc2c(O)ccc3ccccc23)cc1OC returned TAAR1 ag 3, CHO parental Ca -6, OX1R antag-1 4, OX1R antag-2 77*, TAAR1 antagonist -12, OX1R HTRF conf 72* and CHO-K1 HTRF 7.
`Cc1ccc(S(=O)(=O)N2[C@@H](c3ccc(F)cc3)C(C(=O)O)=CC[C@H]2c2ccc(C(C)C)cc2)cc1` gave TAAR1 ag 10, CHO parental Ca 7, OX1R antag-1 -4, OX1R antag-2 14 and TAAR1 antagonist 18.
`O=Nc1ccc(O)c2ncccc12` gave TAAR1 ag 2, CHO parental Ca -7, OX1R antag-1 0, OX1R antag-2 105*, TAAR1 antagonist -30, OX1R HTRF conf 45 and CHO-K1 HTRF 39*.
O=C(N/N=C/c1cc(Cl)c(O)c(Cl)c1)c1cc2c(ccc3ccccc32)o1 was read as TAAR1 ag 1, CHO parental Ca 14, OX1R antag-1 9, OX1R antag-2 92*, TAAR1 antagonist 47, OX1R HTRF conf 54 and CHO-K1 HTRF 14.
O=C(COc1ccc(Cl)cc1Cl)NNC(=S)NC(=O)c1ccco1 was read as TAAR1 ag 8, CHO parental Ca -12, OX1R antag-1 -18, OX1R antag-2 8 and TAAR1 antagonist -21.
O=C(NCc1ccc(F)cc1)c1ccncc1 was read as TAAR1 ag -1, CHO parental Ca 1, OX1R antag-1 -27, OX1R antag-2 10 and TAAR1 antagonist 14.
For COc1cccc(Nc2ncnc3c2cnn3-c2cccc(C)c2)c1 the results were TAAR1 ag 5, CHO parental Ca -10, OX1R antag-1 8, OX1R antag-2 92*, TAAR1 antagonist 26, OX1R HTRF conf 46 and CHO-K1 HTRF 0.
Screening CC(C)(C)n1[nH]c2c3c(ccc2c1=O)C(=O)c1ccccc1C3=O returned TAAR1 ag 1, CHO parental Ca -10, OX1R antag-1 -31, OX1R antag-2 129*, TAAR1 antagonist -7, OX1R HTRF conf 46 and CHO-K1 HTRF 43*.
Screening Cc1ccccc1CN1C(=O)CSCC1(C)C(=O)Nc1ccc2c(c1)OCCO2 (stereo not given) returned TAAR1 ag 0 and TAAR1 antagonist 1.
Screening CN(CC(=O)NC1CCCCC1)S(=O)(=O)c1cccc2nsnc12 returned TAAR1 ag 1, CHO parental Ca -27, OX1R antag-1 -30, OX1R antag-2 95*, TAAR1 antagonist 5, OX1R HTRF conf 56* and CHO-K1 HTRF 37*.
`COc1ccc(-c2csc(NC(=S)NC(=O)c3cccs3)n2)cc1Br` gave TAAR1 ag 0, CHO parental Ca -10, OX1R antag-1 -8, OX1R antag-2 5 and TAAR1 antagonist -24.
CN(C)CCOC(=O)c1ccc2c(c1)S(=O)(=O)c1ccccc1C2=O was read as TAAR1 ag 1, CHO parental Ca -6, OX1R antag-1 0, OX1R antag-2 108*, TAAR1 antagonist -24, OX1R HTRF conf 53 and CHO-K1 HTRF 58*.
`Cc1cc(C)nc(NC(=O)c2cc([N+](=O)[O-])cc([N+](=O)[O-])c2)n1` gave TAAR1 ag 0, CHO parental Ca -4, OX1R antag-1 -4, OX1R antag-2 111*, TAAR1 antagonist 3, OX1R HTRF conf 44 and CHO-K1 HTRF 68*.
For Cn1cc([N+](=O)[O-])c(C(=O)N/N=C/c2ccc([N+](=O)[O-])cc2)n1 the results were TAAR1 ag 2, CHO parental Ca -13, OX1R antag-1 -17, OX1R antag-2 110*, TAAR1 antagonist -4, OX1R HTRF conf 49 and CHO-K1 HTRF 58*.
Screening O=C(CNC(=O)c1ccccc1)N/N=C/c1ccc([N+](=O)[O-])o1 returned TAAR1 ag 9, CHO parental Ca -12, OX1R antag-1 -5, OX1R antag-2 98*, TAAR1 antagonist -14, OX1R HTRF conf 50 and CHO-K1 HTRF 75*.
For CCOC(=O)c1c(S(=O)(=O)NCC(=O)N2CCN(c3ccccc3)CC2)c(C)n(C)c1C the results were TAAR1 ag 1, CHO parental Ca -28, OX1R antag-1 -10, OX1R antag-2 12 and TAAR1 antagonist -34.
